The source made the active and inactive calls. The calls are words filed in the database; no cut-off is given here. Bounds are passed on as bounds.

One data set concerns NCI-H727. The experiment in a line: Cytotoxicity against human NCI-H727 cells expressing VIPR1 up to 10 uM in presence of 2% serum. It counts as functional, cell-based. The essentials: (§1)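 Cell proliferation in H727, H1299 and Calu6 lines, chosen for high VIPR1 expression. Medium held 2% serum to limit albumin sequestration. Compounds were tested at concentrations up to 10 µM.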

Data set [1] in a line: Plasma protein binding in human. Type of data set: ADME, cell-free. Conditions: read-out: PPB (converted).
A further data set relates to NCI-H1299. Briefly: Cytotoxicity against human NCI-H1299 cells expressing VIPR1 up to 10 uM in presence of 2% serum. Type of data set: functional, cell-based. The essentials: as §1
Data set [2] has as its target T1, Vasoactive intestinal polypeptide receptor 1 (Rattus norvegicus) (UniProt P30083).
T1 sequence (whole entry): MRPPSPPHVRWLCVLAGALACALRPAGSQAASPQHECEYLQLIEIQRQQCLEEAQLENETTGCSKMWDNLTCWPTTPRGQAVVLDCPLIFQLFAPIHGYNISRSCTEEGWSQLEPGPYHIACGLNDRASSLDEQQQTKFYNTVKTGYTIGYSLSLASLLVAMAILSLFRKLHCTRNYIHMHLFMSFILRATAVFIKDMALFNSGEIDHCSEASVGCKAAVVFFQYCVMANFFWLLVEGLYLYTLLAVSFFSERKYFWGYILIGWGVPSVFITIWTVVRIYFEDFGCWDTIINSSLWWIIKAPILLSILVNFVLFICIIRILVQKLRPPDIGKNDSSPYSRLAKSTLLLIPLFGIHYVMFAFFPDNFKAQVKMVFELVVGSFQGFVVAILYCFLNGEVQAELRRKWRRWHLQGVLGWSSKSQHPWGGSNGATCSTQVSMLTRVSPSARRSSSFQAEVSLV
The experiment in a line: Displacement of [125I]VIP from vasoactive intestinal peptide receptor 1 in rat RKE cell membrane after 3 hrs by TopCount assay. Type of data set: cell membranes. The method, boiled down:
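Membranes from RKE-VIPR cells, 5 µg/well final, preincubated 10 min at room temperature with wheat germ agglutinin-coated PVT beads in 50 mM HEPES, 5 mM MgCl2, 1 mM CaCl2, 0.1% BSA. IC50 taken from a four-parameter logistic fit after subtracting nonspecific binding, defined with excess VIP.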
Background: Displacement assays read how much labelled ligand stays bound in the presence of the test substance.

In a further data set the test system is Calu-6. Briefly: Cytotoxicity against human Calu6 cells expressing VIPR1 up to 10 uM in presence of 2% serum. Type of data set: functional, cell-based. The method, boiled down: as §1
For data set [3], the target named is T2, Vasoactive intestinal polypeptide receptor 1 (Rattus norvegicus, UniProt P30083).
T2 sequence (P30083 whole entry): T1 sequence (whole entry)
Briefly: Antagonist activity at vasoactive intestinal peptide receptor 1 in rat RKE cells assessed as inhibition of VIP-induced intracellular cAMP accumulation incubated for 15 mins prior to VIP-stimulation measured after 30 mins by HTRF assay.

Data set [4] is described as follows: Plasma protein binding in mouse. Conditions: read-out: PPB (converted). It counts as ADME, cell-free.

One may read the IC50 as the point on the concentration scale where inhibition reaches its midpoint. On to `CC(C)c1cc(C(C)(C)C)cc(-c2ccc(F)cc2)c1CO`, for which the result with NCI-H727, with NCI-H1299 and in the data set on Calu-6 was inactive. The fraction unbound in data set [1] and in data set [4] was 0.1 throughout. In data set [2], the outcome was Active. For the same molecule, the IC50 in data set [3] worked out at 740 nM.
With `COc1cccc(-c2cc(C(C)(C)C)cc(C(C)C)c2CO)c1`, the outcome with NCI-H727, in the data set with NCI-H1299 and with Calu-6 was inactive. Moreover, the outcome in data set [2] was Active. In addition, in data set [3], the concentration for half-maximal inhibition (IC50) came to 200 nM.
Regarding `CC(C)c1cc(C(C)(C)C)cc(-c2ccc(-c3ccccc3)cc2)c1CO`, the outcome in the data set with NCI-H727, in the data set with NCI-H1299 and in the data set with Calu-6 was inactive. Besides, the outcome in data set [2] was Active. Moreover, in data set [3], the half-inhibitory concentration (IC50) came to 680 nM.
Regarding `CC(C)c1cc(C(C)(C)C)cc(-c2cccc(N(C)C)c2)c1CO`, the result with NCI-H727, in the data set with NCI-H1299 and in the data set with Calu-6 was inactive. Further, the outcome in data set [2] was Active. In addition, in data set [3], the concentration for half-maximal inhibition (IC50) stood at 310 nM.
In the case of `COc1ccc(-c2cc(C(C)(C)C)cc(C(C)C)c2CO)cc1`, the result in the data set with NCI-H727, in the data set with NCI-H1299 and with Calu-6 was inactive. Further, the outcome in data set [2] was Active. In addition, in data set [3], the 50% inhibitory concentration (IC50) worked out at 1300 nM.
With `CC(C)c1cc(C(C)(C)C)cc(-c2cccc(C(F)(F)F)c2)c1CO`, the outcome in the data set on NCI-H727, with NCI-H1299 and in the data set with Calu-6 was inactive. Besides, the result in data set [2] was Active. Further, in data set [3], the half-inhibitory concentration (IC50) is more than 50000 nM.
Turning to `COc1ccccc1-c1cc(C(C)(C)C)cc(C(C)C)c1CO`, the outcome in the data set with NCI-H727, with NCI-H1299 and with Calu-6 was inactive. Moreover, the result in data set [2] was Active. The IC50 in data set [3] was 820 nM.
For `CC(C)c1cc(C(C)(C)C)cc(-c2cccc3ccccc23)c1CO`, the outcome in the data set on NCI-H727, in the data set with NCI-H1299 and with Calu-6 was inactive. In data set [2], the outcome was Active. The IC50 in data set [3] was 180 nM.
With `CC(C)c1cc(C(C)(C)C)cc(-c2cccc(Cl)c2)c1CO`, the outcome in the data set on NCI-H727, with NCI-H1299 and in the data set on Calu-6 was inactive. The outcome in data set [2] was Active. Besides, the IC50 in data set [3] was 100 nM.
In the case of `Cc1ccc(-c2cc(C(C)(C)C)cc(C(C)C)c2CO)cc1C`, the outcome in the data set on NCI-H727, with NCI-H1299 and in the data set with Calu-6 was inactive. For the same molecule, the result in data set [2] was Active. In addition, the IC50 in data set [3] was 81 nM.
`Cc1ccc(-c2cc(C(C)(C)C)cc(C(C)C)c2CO)cc1`: the outcome with NCI-H727, with NCI-H1299 and with Calu-6 was inactive. Besides, the result in data set [2] was Active. Besides, the IC50 in data set [3] came to 300 nM.
